Laboratory results from ChEMBL document CHEMBL1157948, “Triterpenoids from the resin of Styrax tonkinensis and their antiproliferative and differentiation effects in human leukemia HL-60 cells” (2006).

Key:
Type in all cases: functional
[1] = tested on: HL-60; assay: Growth inhibition of human HL60 cells after 3 days by trypan blue method
Method in brief: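 HL-60 cells grown in RPMI-1640 with 10% heat-inactivated FBS, 1 mM L-glutamine, penicillin/streptomycin. Log-phase cells seeded at 1 × 10⁵ cells/mL and exposed to a range of concentrations for 3 days, in triplicate. Total cells counted on a hemocytometer, with trypan blue marking nonviable cells. Growth inhibition taken relative to untreated control; IG₅₀ from regression of concentration-response data; mean ± SE of three independent experiments.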

[2] = tested on: HL-60; assay: Induction of cell differentiation of human HL60 cells after 3 days by NBT reduction method; parameters: concentration or dose not given beside the values
Method in brief: (§1)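 HL-60 cells in RPMI-1640 with 10% heat-inactivated FBS, seeded at 1 × 10⁵ cells/mL in log phase and treated 3 days at nontoxic concentrations. Differentiation scored by NBT reduction as percentage of NBT-positive cells among 200 counted; mean ± SE of three independent experiments.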

[3] = tested on: HL-60; assay: Induction of cell differentiation of human HL60 cells at 100 uM after 3 days by NBT reduction method; method in brief: as §1

SMILES | IG50 [1] [µM] | Activity [2] [%] | Activity [3] [%]
CC1(C)CC[C@]2(C(=O)O)CC[C@]3(C)C(=CC[C@@H]4[C@@]5(C)CCC(=O)C(C)(C)[C@@H]5[C@H](O)C[C@]43C)[C@@H]2C1 | 14.2 | <10 | –
CC1(C)CC[C@]2(C(=O)O)CC[C@]3(C)C(=CC[C@@H]4[C@@]5(C)CCC(=O)C(C)(C)[C@@H]5CC[C@]43C)[C@@H]2[C@@H]1O | 41 | <10 | –
CC1(C)CC[C@]2(C(=O)O)CC[C@]3(C)C(=CC(=O)[C@@H]4[C@@]5(C)CC[C@H](O)C(C)(C)[C@@H]5[C@H](O)C[C@]43C)[C@@H]2C1 | 99.4 | – | 44
CC1(C)CC[C@]23CC[C@]4(C)[C@@H](C(=O)C[C@@H]5[C@@]6(C)CC[C@H](O)C(C)(C)[C@@H]6CC[C@]54C)[C@@H]2[C@H]1OC3=O | 51.2 | <10 | –
CC1(C)CC[C@@]23CC[C@]4(C)[C@@](OC2=O)([C@@H]3C1)[C@H]1O[C@H]1[C@@H]1[C@@]2(C)CCC(=O)C(C)(C)[C@@H]2[C@H](O)C[C@]14C | 41.8 | <10 | –
CC1(C)CC[C@@]23CC[C@]4(C)[C@@](OC2=O)([C@@H]3C1)[C@H]1O[C@H]1[C@@H]1[C@@]2(C)CC[C@H](O)C(C)(C)[C@@H]2[C@H](O)C[C@]14C | 27.5 | <10 | –
CC1(C)CC[C@]2(C(=O)O)CC[C@]3(C)C(=CC[C@@H]4[C@@]5(C)CC[C@H](O)C(C)(C)[C@@H]5CC[C@]43C)[C@@H]2C1 [OLEANOLIC_ACID] | 8.9 | <10 | –
CC1(C)CC[C@]2(C(=O)O)CC[C@]3(C)C(=CC[C@@H]4[C@@]5(C)CC[C@H](O)C(C)(C)[C@@H]5CC[C@]43C)[C@@H]2[C@@H]1O [SIARESINOLIC ACID] | 29 | <10 | –
CC1(C)CC[C@]2(C(=O)O)CC[C@]3(C)C(=CC[C@@H]4[C@@]5(C)CC[C@H](O)C(C)(C)[C@@H]5[C@H](O)C[C@]43C)[C@@H]2C1 [SUMARESINOLIC ACID] | 30.2 | <10 | –
